Consider 12 compounds from ChEMBL document CHEMBL1147200, “Synthesis, structural characterization, and in vitro antitumor activity of novel N-(6-chloro-1,1-dioxo-1,4,2-benzodithiazin-3-yl)arylsulfonamides” (2007).

Common to all, as to assay type: functional
The nature of assay [1]: Cytotoxicity against human LCLC103H cells after 96 hrs. Conditions: LCLC-103H. In outline: (§1)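 Cells plated in 96-well format, left 24 h, then given compound continuously for 96 h. Growth read by staining attached viable cells with crystal violet, washing, redissolving bound dye in 70% ethanol and reading OD at 570 nm. GI50 computed from dose–response data of 5 to 7 independent experiments.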

The test system of another assay is RT-4. The experiment in a line: Cytotoxicity against human RT4 cells after 96 hrs. Conditions: RT-4, 96 h. In outline:
as §1

The test system of another assay is A-427. The experiment in a line: Cytotoxicity against human A427 cells after 96 hrs. Conditions: A-427, 96 h. The gist of the method:
as §1

The test system of a further assay is MCF7. The experiment in a line: Cytotoxicity against human MCF7 cells after 96 hrs. Conditions: MCF7, 96 h. In outline:
as §1

The next assay has as its system 5637. The experiment in a line: Cytotoxicity against human 5637 cells after 96 hrs. Conditions: Homo sapiens, 5637, 96 h. In outline:
as §1

The next assay concerns DAN-G. The experiment in a line: Cytotoxicity against human DANG cells after 96 hrs. The gist of the method:
as §1

The structures appear in SMILES notation. Some results are limits rather than exact numbers.

For orientation: GI50 means the concentration at which growth is held to half of that of the control. Low readings indicate more potent growth inhibition, high ones less potent growth inhibition. On to `CCOC(=O)c1cc2c(cc1Cl)SC(N(c1ccc(OC)cc1)S(=O)(=O)c1ccc(Cl)cc1Cl)=NS2(=O)=O`, for which the GI50 is 2.8 µM in assay [1]; 6.3 µM in the assay on RT-4; 4.1 µM in the assay on A-427; 2.4 µM in the assay on MCF7; 2.3 µM with 5637; 3.1 µM with DAN-G.
As for `O=C(Oc1cccc2cccnc12)c1cc2c(cc1Cl)SC(N(c1ccc(F)cc1)S(=O)(=O)c1ccc(Cl)cc1)=NS2(=O)=O`, the GI50 in assay [1] is 4.6 µM; in the assay on RT-4, > 20 µM; with A-427 it was 3.1 µM; in the assay on MCF7, 3.2 µM; in the assay with 5637, 6.2 µM; in the assay with DAN-G, 9.3 µM.
In the case of `Cc1cc2c(cc1Cl)SC(N(N(C)C)S(=O)(=O)c1ccc(Cl)cc1)=NS2(=O)=O`, the GI50 was > 20 µM in assay [1]; > 20 µM with RT-4; 15.6 µM with A-427; 12.3 µM with MCF7; 19.2 µM with 5637; 23.5 µM with DAN-G.
On to `CCOC(=O)c1cc2c(cc1Cl)SC(N(c1ccccc1)S(=O)(=O)c1ccc(Cl)cc1)=NS2(=O)=O`, for which the GI50 is > 20 µM in assay [1]; > 20 µM in the assay on RT-4; 11.7 µM with A-427; 9.8 µM in the assay with MCF7; 14.3 µM with 5637; 14.8 µM in the assay on DAN-G.
Regarding `Cc1cc2c(cc1Cl)SC(N(c1ccccc1Cl)S(=O)(=O)c1ccc(Br)s1)=NS2(=O)=O`, the GI50 in assay [1] amounted to 11.9 µM; in the assay with RT-4, 28.6 µM; with A-427, 8.2 µM; in the assay with MCF7, 6.5 µM; in the assay with 5637 it was 7.5 µM; with DAN-G it was 9.4 µM.
In the case of `Cc1cc2c(cc1Cl)SC(N(c1ccc(Cl)cc1)S(=O)(=O)c1ccccc1)=NS2(=O)=O`, the GI50 was 12.4 µM in assay [1]; 22 µM in the assay with RT-4; 9.2 µM in the assay with A-427; 8.1 µM with MCF7; 9.6 µM in the assay with 5637; 9.9 µM with DAN-G.
Consider `CCOC(=O)c1cc2c(cc1Cl)SC(N(c1ccc(OC)cc1)S(=O)(=O)c1ccccc1)=NS2(=O)=O`, for which the GI50 in assay [1] was 9.3 µM; in the assay on RT-4 it was 16.8 µM; in the assay on A-427, 7 µM; in the assay with MCF7, 4.9 µM; in the assay on 5637, 6.5 µM; with DAN-G, 7.6 µM.
As for `CCOC(=O)c1cc2c(cc1Cl)SC(N(c1ccc(F)cc1)S(=O)(=O)c1ccc(OC)cc1)=NS2(=O)=O`, the GI50 in assay [1] came to 17.5 µM; with RT-4 it was 19 µM; with A-427 it was 8.4 µM; with MCF7, 5.8 µM; in the assay with 5637 it was 12.1 µM; in the assay on DAN-G, 12 µM.
Consider `O=C(Oc1cccc2cccnc12)c1cc2c(cc1Cl)SC(N(c1ccc(F)cc1)S(=O)(=O)c1ccc(Br)s1)=NS2(=O)=O`, for which the GI50 in assay [1] was 5.3 µM; with RT-4, > 20 µM; with A-427, 3.4 µM; in the assay with MCF7, 3.2 µM; in the assay on 5637 it was 5.1 µM; in the assay on DAN-G, 8.2 µM.
As for `COC(=O)c1cc2c(cc1Cl)SC(N(N(C)C)S(=O)(=O)c1ccc(Br)s1)=NS2(=O)=O`, the GI50 in assay [1] was determined as 19.1 µM; in the assay on RT-4 it was 18.5 µM; in the assay with A-427 it was 12 µM; with MCF7, 10.9 µM; in the assay with 5637 it was 13.7 µM; with DAN-G it was 23.7 µM.
For `COC(=O)c1cc2c(cc1Cl)SC(N(N(C)C)S(=O)(=O)c1ccc(Cl)cc1)=NS2(=O)=O`, the GI50 is 19.6 µM in assay [1]; 18.5 µM in the assay on RT-4; 10.2 µM in the assay with A-427; 8.7 µM in the assay on MCF7; 12.6 µM in the assay with 5637; 18.7 µM in the assay with DAN-G.
For `CCOC(=O)c1cc2c(cc1Cl)SC(N(c1ccc(OC)cc1)S(=O)(=O)c1ccc(Cl)cc1)=NS2(=O)=O`, the GI50 was found to be 19.3 µM in assay [1]; 23.1 µM in the assay on RT-4; 11.2 µM in the assay on A-427; 8.1 µM in the assay with MCF7; 11.9 µM with 5637; 12.3 µM in the assay with DAN-G.
